Substitutions are numbered along the chain they refer to.
Legend:
PME-1 [1] = biological target: T1, PME-1 (Homo sapiens, UniProt Q9Y570); conditions: read-out: PME-1 IC50; cited from earlier work
T1 sequence (Q9Y570 2-386 limits assumed): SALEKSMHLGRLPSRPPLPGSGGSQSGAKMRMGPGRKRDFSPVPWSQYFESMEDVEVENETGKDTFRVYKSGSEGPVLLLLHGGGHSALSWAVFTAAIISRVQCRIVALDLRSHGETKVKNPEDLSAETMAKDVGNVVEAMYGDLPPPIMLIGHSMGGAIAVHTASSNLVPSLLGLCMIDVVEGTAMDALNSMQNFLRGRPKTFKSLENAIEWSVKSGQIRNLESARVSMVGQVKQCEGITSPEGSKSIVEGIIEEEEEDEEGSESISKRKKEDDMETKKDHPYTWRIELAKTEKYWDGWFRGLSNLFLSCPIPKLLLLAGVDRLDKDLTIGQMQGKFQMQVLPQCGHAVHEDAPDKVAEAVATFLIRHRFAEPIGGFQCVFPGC

[2] = tested on: demethylated form of PP2A; assay: PP2A methylation state in untransfected HEK 293T cells; format: cell-based, human; conditions: 1 hour, basal PME-1
How it was run: (§1)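 Compound or DMSO added to the medium of HEK 293T cells at 37 °C. Total sonicated cell extract diluted to 2 mg/mL in PBS, run on reducing 10% SDS-PAGE, and immunoblotted with demethylated-specific (4b7), methylated-specific (2A10) and total PP2A antibodies plus α-tubulin. Bands quantified by fluorescence imaging. Mean ± SEM, n = 3; compared with DMSO-treated cells.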

PME-1 [3] = biological target: T2, PME-1 (Mus musculus, UniProt Q8BVQ5); assay: Gel-based competitive ABPP with FP-Rh, PME-1 in mouse brain soluble proteome; format: biochemical
T2 sequence (Q8BVQ5 1-386): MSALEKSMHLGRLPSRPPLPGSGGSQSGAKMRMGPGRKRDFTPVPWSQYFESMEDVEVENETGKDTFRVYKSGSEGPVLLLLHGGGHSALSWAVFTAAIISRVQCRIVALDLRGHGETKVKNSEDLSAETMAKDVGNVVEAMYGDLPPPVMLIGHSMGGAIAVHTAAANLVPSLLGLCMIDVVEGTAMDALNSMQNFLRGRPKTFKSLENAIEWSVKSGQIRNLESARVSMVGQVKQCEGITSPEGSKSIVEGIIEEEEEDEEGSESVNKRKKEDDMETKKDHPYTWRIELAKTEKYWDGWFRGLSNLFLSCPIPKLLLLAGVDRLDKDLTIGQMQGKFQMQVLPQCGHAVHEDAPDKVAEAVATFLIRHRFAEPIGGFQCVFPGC
How it was run: (§2)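 Soluble proteomes diluted to 1 mg/mL in PBS (pH 7.5) and preincubated with compound or DMSO for 30 min at 25 °C. FP-rhodamine then added (2 μM final) for 45 min. Reactions quenched with reducing SDS loading buffer, separated by 10% SDS-PAGE, and serine hydrolase activity read by in-gel fluorescence scanning.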

PME-1 [4] = biological target: T1, PME-1; assay: PME-1 IC50 by gel-based competitive ABPP in soluble proteomes; format: biochemical; conditions: Table 2 series
other SHs [5] = format: biochemical, mouse; conditions: Off-targets are defined as SHs with >50% inhibition at 50 μM; Table 1 series
How it was run: as §2

PP2A methylation state = PP2A methylation state in HEK 293T cells stably overexpressing PME-1; format: cell-based, human; conditions: 20 μM, 1 h
How it was run: as §1

[6] = tested on: other SHs in human cell lysates; assay: Gel-based competitive ABPP, other SHs in human cell proteomes/lysates; format: biochemical; conditions: human cell proteomes
[7] = tested on: 35 other SHs detected in HEK 293T cells; assay: In situ competitive SILAC-ABPP; format: cell-based, human; conditions: 20 μM, 1 h
How it was run: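 HEK 293T cells SILAC-labelled with light or heavy Lys/Arg. Light cells given compound and heavy cells DMSO, 1 h at 37 °C. Soluble and membrane proteomes (0.5 mg each) mixed 1:1 and labelled with FP-biotin (5 μM, 1 h, 25 °C). Streptavidin enrichment, on-bead trypsin digestion, then MudPIT LC-MS/MS. Light/heavy ratios taken for SHs with ≥2 quantifiable peptides, normalised to a DMSO/DMSO control.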

[8] = tested on: CA-Rh or SE-Rh-labeled proteins; assay: CA-Rh / SE-Rh probe labeling of soluble proteomes from treated HEK 293T cells; format: cell-based, human; conditions: 100 μM, relative to DMSO-treated samples
How it was run: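 Compound or DMSO added to the culture medium of HEK 293T cells at 37 °C. Cells washed, scraped, pelleted, and sonicated in ice-cold PBS (pH 7.5). Soluble fraction isolated at 64,000g for 45 min at 4 °C and diluted to 1 mg/mL. Labelled with CA-rhodamine or SE-rhodamine (5 μM, 1 h, 25 °C), resolved by reducing 10% SDS-PAGE, and scanned for in-gel fluorescence.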

PME-1 [9] = biological target: T3, PME-1 (Homo sapiens, UniProt Q9Y570); assay: In situ competitive SILAC-ABPP; format: cell-based; conditions: HEK 293T cells, 20 μM, 1 h
T3 sequence (Q9Y570 1-386): T2 sequence (Q8BVQ5 1-386) with T42S, G114S, S123P, V150I, A167S, A168S, V268I, N269S

other SHs [10] = assay: In situ gel-based competitive ABPP, other SHs in HEK 293T cells; format: cell-based, human; conditions: up to 100 μM compound, 1 h
How it was run: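 HEK 293T cells treated in culture with a concentration range of compound or DMSO for 1 h at 37 °C, then harvested and sonicated in PBS (pH 7.5). Soluble fraction (64,000g supernatant) diluted to 1 mg/mL and labelled with FP-rhodamine (2 μM, 45 min, 25 °C). Resolved by 10% SDS-PAGE and read by in-gel fluorescence scanning.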

Purified wild-type PME-1 = biological target: T4, Purified wild-type PME-1 (Homo sapiens, UniProt Q9Y570); assay: Reversibility of PME-1 inhibition; format: biochemical; conditions: PME-1 500 nM, compound 50 μM
T4 sequence (Q9Y570 1-386): T2 sequence (Q8BVQ5 1-386) with T42S, G114S, S123P, V150I, A167S, A168S, V268I, N269S

Compound: COC(=O)N1C(=O)[C@](c2ccccc2)(C2CCCC2)N1C(=O)OC (stereo in doubt) [Cmpd 1, reference compound]
- IC50 (PME-1 [1]): ~10 nM
- Effect on the demethylated form of PP2A ([2]; 500 nM): decreased the demethylated form of PP2A

Compound: CS(=O)(=O)/C(C#N)=C/c1ccc[nH]1 [Cmpd 7, (E)-2-(methylsulfonyl)-3-(1H-pyrrol-2-yl)acrylonitrile]
- PME-1 activity (in words) (PME-1 [3]): inactive

Compound: CS(=O)(=O)/C(C#N)=C/c1cccn1S(=O)(=O)c1c(F)c(F)c(F)c(F)c1F [Cmpd 22, (E)-2-(methylsulfonyl)-3-(1-((perfluorophenyl)sulfonyl)-1H-pyrrol-2-yl)acrylonitrile]
- PME-1 activity (in words) (PME-1 [4]): no activity

Compound: CS(=O)(=O)/C(C#N)=C/c1ccc([N+](=O)[O-])cc1 [Cmpd 9, (E)-2-(methylsulfonyl)-3-(4-nitrophenyl)acrylonitrile]
- PME-1 activity (in words) (PME-1 [3]): inactive

Compound: CS(=O)(=O)/C(C#N)=C/c1ccccc1 [Cmpd 8, (E)-2-(methylsulfonyl)-3-phenylacrylonitrile]
- PME-1 activity (in words) (PME-1 [3]): inactive

Compound: N#CC(C#N)=Cc1cccn1S(=O)(=O)c1ccccc1 [Cmpd 17, 2-((1-(phenylsulfonyl)-1H-pyrrol-2-yl)methylene)malononitrile]
- PME-1 activity (in words) (PME-1 [3]): two-fold less potent
- Off-targets (other SHs [5]): increased activity against a 40 kDa SH

Compound: N#C/C(=C\c1cccn1S(=O)(=O)c1cccc(C#N)c1)S(=O)(=O)c1ccc(F)cc1 [Cmpd 27, (E)-3-(2-(2-cyano-2-(4-fluorophenylsulfonyl)vinyl)-1H-pyrrol-1-ylsulfonyl)benzonitrile]
- Effect on the methylated form of PP2A (PP2A methylation state): significantly increased

Compound: CS(=O)(=O)C(=Cc1cccn1S(=O)(=O)c1ccccc1)S(C)(=O)=O [Cmpd 16, 2-(2,2-bis(methylsulfonyl)vinyl)-1-(phenylsulfonyl)-1H-pyrrole]
- PME-1 activity (in words) (PME-1 [3]): did not inhibit PME-1

Compound: CS(=O)(=O)/C(=C/c1cccn1S(=O)(=O)c1ccccc1)CN [Cmpd 4, (E)-2-(methylsulfonyl)-3-(1-(phenylsulfonyl)-1H-pyrrol-2-yl)prop-2-en-1-amine]
- PME-1 activity (in words) (PME-1 [3]): inactive

Compound: CS(=O)(=O)/C(C#N)=C/c1cccn1S(=O)(=O)c1ccccc1 [Cmpd 2]
- Cross-reactivity with additional SHs [6]: acyl-peptide hydrolase (APEH) and an unidentified 30 kDa SH

Compound: CS(=O)(=O)C(C#N)Cc1cccn1S(=O)(=O)c1ccccc1 (centres unmarked) [Cmpd 3, 2-(methylsulfonyl)-3-(1-(phenylsulfonyl)-1H-pyrrol-2-yl)propanenitrile]
- PME-1 activity (in words) (PME-1 [3]): inactive

Compound: N#C/C(=C\c1cccn1S(=O)(=O)c1cccc([N+](=O)[O-])c1)S(=O)(=O)c1ccc(F)cc1 [Cmpd 28, (E)-2-(4-fluorophenylsulfonyl)-3-(1-(3-nitrophenylsulfonyl)-1H-pyrrol-2-yl)acrylonitrile]
- Activity against other SHs (SILAC-ABPP) [7]: no activity
- Change of intensity of CA-Rh or SE-Rh-labeled proteins [8]: did not alter the intensity
- in situ inhibition of PME-1 (SILAC-ABPP) (PME-1 [9]): complete in situ inhibition
- Cross-reactivity with other SHs in situ (other SHs [10]): without any observed cross-reactivity
- Effect on the methylated form of PP2A (PP2A methylation state): significantly increased
- Effect on the demethylated form of PP2A ([2]; 20 μM): decreased the demethylated form of PP2A
- Recovery of enzyme activity after gel filtration (Purified wild-type PME-1): not observed

Reference: publication PMC3144155 (Journal of medicinal chemistry, 2011)
